# Test results taken from ChEMBL document CHEMBL6134899 (J Med Chem, 2025).
# Activity calls are given as the source filed them. The rule behind the calls is not given here.
# Key:
# [1] = target: Sodium-dependent serotonin transporter (Homo sapiens) (UniProt P31645); assay: Inhibition of SERT receptor (unknown origin) at 100 nM
# [2] = target: Sodium-dependent noradrenaline transporter (Homo sapiens) (UniProt P23975); settings: dose 10-100 nM
# [3] = target: Sodium-dependent dopamine transporter (Homo sapiens) (UniProt Q01959); assay: Inhibition of DAT receptor (unknown origin) at 100 nM
# Sequence of Sodium-dependent dopamine transporter (Homo sapiens) (Q01959 whole entry): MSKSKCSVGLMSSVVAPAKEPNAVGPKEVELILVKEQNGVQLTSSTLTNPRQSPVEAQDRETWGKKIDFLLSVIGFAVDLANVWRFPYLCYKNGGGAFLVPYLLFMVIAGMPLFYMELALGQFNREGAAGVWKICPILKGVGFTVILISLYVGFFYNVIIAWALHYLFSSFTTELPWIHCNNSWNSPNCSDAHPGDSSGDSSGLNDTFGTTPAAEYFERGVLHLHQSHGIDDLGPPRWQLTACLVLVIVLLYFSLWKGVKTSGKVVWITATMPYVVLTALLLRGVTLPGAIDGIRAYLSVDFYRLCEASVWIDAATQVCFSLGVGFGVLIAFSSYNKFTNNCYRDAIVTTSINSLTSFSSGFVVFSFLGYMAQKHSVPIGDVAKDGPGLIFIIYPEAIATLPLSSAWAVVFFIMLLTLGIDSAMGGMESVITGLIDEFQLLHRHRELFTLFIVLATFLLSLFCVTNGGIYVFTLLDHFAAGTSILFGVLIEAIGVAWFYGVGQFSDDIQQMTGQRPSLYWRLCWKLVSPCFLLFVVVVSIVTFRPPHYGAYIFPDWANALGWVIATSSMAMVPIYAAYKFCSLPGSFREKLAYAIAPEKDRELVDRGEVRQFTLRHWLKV
# [4] = target: Sodium-dependent dopamine transporter (Homo sapiens) (UniProt Q01959); assay: Displacement of [3H]BTCP from recombinant human DAT receptor expressed in CHO cells at 10 uM incubated for 120 mins by scintillation counting method; type: cell-based
# Procedure, shortened: (§1)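 Radioligand displacement run by a commercial provider, with test compound at 10 μM. Reported as mean ± SD of two independent measurements, each in duplicate.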
# [5] = target: Sodium-dependent serotonin transporter (Homo sapiens) (UniProt P31645); assay: Displacement of [3H]imipramine from recombinant human SERT receptor expressed in CHO cells at 10 uM incubated for 60 mins by scintillation counting method; type: cell-based; procedure, shortened: as §1
# [6] = Drug accumulation in C57BL/6JRJ mouse adrenal gland at 5 mg/kg, iv followed by 1 week after washout period treated at 5 mg/kg, po followed by 1 week after washout period treated at 5 mg/kg, po measured after 30 mins; type: ADME, organism-based; settings: in vivo, 168 h, time 1 weeks
# Procedure, shortened: (§2)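 The same four C57BL/6JRJ mice (2 male, 2 female) first had i.v. and then oral PK runs, each followed by 1 week washout. They were then gavaged with 5 mg/kg in saline at 5 mL/kg. At 30 min they were decapitated under isoflurane, and blood and tissues were harvested. Tissue levels were quantified by LC-ESI-MS/MS and given as mean ± SD of four mice.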
# [7] = Acute toxicity in C57BL6/J mouse assessed as gastrointestinal distress at 1.0 to 10 mg/kg, ip; type: organism-based; settings: in vivo, dose 1-10 mg/kg
# Procedure, shortened: (§3)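 Male mice, 12 weeks old, were handled for 10 days and rotarod-trained before dosing. Each received 1.0 or 10 mg/kg i.p. (n = 7) or vehicle, 0.5% DMSO (n = 6), at 1% body-weight volume. Animals were held 40 min in a separate cage, then observed during rotarod, light/dark box and rectal temperature tests for signs of toxicity. Sacrifice was 1 h post-dose.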
# [8] = Acute toxicity in C57BL6/J mouse assessed as hunched posture at 1.0 to 10 mg/kg, ip; type: organism-based; settings: in vivo, dose 1-10 mg/kg; procedure, shortened: as §3
# [9] = Acute toxicity in C57BL6/J mouse assessed as piloerection at 1.0 to 10 mg/kg, ip; type: organism-based; settings: in vivo, dose 1-10 mg/kg; procedure, shortened: as §3
# [10] = Acute toxicity in C57BL6/J mouse assessed as convulsions at 1.0 to 10 mg/kg, ip; type: organism-based; settings: in vivo, dose 1-10 mg/kg; procedure, shortened: as §3
# [11] = AUC in C57BL/6JRJ mouse at 5 mg/kg, iv measured up to 24 hrs; type: ADME, organism-based; settings: in vivo
# Procedure, shortened: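 C57BL/6JRJ mice, 8–9 weeks old (2 male, 2 female), received 5 mg/kg (dose based on free salt MW) in 0.9% saline at 5 mL/kg by tail-vein injection after tail warming. Tail-vein blood microsamples (<20 μL) were taken at 5, 15, 30 min and 1, 1.5, 2, 4, 8 and 24 h, quantified by MRM LC-ESI-MS/MS, and reported as mean ± SD of four mice.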
# [12] = Drug accumulation in C57BL/6JRJ mouse brain at 5 mg/kg, iv followed by 1 week after washout period treated at 5 mg/kg, po followed by 1 week after washout period treated at 5 mg/kg, po measured after 30 mins; type: ADME, organism-based; settings: in vivo, 168 h, time 1 weeks; procedure, shortened: as §2
# Sequence of Sodium-dependent noradrenaline transporter (Homo sapiens) (P23975 whole entry): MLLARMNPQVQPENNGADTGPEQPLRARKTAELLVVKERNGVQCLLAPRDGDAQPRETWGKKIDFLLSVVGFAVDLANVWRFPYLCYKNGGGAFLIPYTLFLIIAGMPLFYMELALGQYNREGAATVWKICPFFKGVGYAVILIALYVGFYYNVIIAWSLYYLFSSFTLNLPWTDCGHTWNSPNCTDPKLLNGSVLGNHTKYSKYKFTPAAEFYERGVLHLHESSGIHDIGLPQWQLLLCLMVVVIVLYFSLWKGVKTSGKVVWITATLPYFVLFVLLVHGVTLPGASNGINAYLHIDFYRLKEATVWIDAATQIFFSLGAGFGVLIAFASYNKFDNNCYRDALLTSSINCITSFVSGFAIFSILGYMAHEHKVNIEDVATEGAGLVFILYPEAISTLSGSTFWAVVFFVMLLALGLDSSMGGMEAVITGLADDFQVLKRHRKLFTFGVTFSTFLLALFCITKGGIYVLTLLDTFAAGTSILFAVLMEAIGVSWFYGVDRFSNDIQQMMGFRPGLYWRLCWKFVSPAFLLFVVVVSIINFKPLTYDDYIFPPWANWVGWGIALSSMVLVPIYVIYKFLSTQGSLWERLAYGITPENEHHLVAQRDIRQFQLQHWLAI
# Sequence of Sodium-dependent serotonin transporter (Homo sapiens) (P31645 whole entry, looked up): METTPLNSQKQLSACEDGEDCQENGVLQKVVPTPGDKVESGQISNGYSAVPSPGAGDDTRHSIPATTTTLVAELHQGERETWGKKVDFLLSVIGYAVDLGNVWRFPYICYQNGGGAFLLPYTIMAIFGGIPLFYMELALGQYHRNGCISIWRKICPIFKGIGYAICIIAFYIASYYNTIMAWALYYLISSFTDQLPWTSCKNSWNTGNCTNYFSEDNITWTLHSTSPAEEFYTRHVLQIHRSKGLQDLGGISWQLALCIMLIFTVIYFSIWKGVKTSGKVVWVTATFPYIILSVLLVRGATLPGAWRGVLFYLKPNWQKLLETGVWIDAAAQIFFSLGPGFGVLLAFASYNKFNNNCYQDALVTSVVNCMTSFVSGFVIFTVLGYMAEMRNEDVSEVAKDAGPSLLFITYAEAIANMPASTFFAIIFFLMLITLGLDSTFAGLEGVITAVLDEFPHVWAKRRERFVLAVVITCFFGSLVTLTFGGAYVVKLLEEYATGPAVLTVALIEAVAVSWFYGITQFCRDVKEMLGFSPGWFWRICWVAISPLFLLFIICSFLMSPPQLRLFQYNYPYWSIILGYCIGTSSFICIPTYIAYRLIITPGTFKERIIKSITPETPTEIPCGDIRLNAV
SMILES,inhibition [1],inhibition [2],inhibition [3],other results
Clc1ccc(CN2CCCC[C@H]3NCC[C@H]32)cc1,Active,Active,Active,
Clc1cccc(CN2CCCC[C@H]3NCC[C@H]32)c1,Active,Active,Active,
c1ccc(CN2CCCC[C@@H]3NCCCC[C@H]32)cc1,,,,Activity [4]: Active; Activity [5]: Active
Brc1cccc(CN2CCCC[C@H]3NCC[C@H]32)c1,Active,Active,Active,
c1ccc(CN2CCCC[C@H]3NCCC[C@H]32)cc1,,,,Activity [4]: Active; Activity [5]: Active
c1ccc(CN2CCCC[C@@H]3NCCC[C@H]32)cc1,,,,Activity [4]: Active; Activity [5]: Active
Clc1ccccc1CN1CCCC[C@H]2NCC[C@H]21,Active,Active,Active,
Clc1cc(Cl)cc(CN2CCCC[C@H]3NCC[C@H]32)c1,Active,Active,Active,
Clc1cccc(CN2CCCC[C@H]3NCC[C@H]32)c1Cl,Active,Active,Active,
c1ccc(CN2CCCC[C@H]3NCC[C@H]32)cc1,,,,Drug uptake [6]: Active; Activity [7]: Non-toxic; Activity [8]: Non-toxic; Activity [9]: Non-toxic; Activity [10]: Non-toxic; AUC [11]: 47948 ng·min/mL; Drug uptake [12]: Active
Fc1cccc(CN2CCCC[C@H]3NCC[C@H]32)c1,Active,Active,Active,
